Results: ChEMBL document CHEMBL1134635, “Aziridinyl quinone antitumor agents based on indoles and cyclopent[b]indoles: structure-activity relationships for cytotoxicity and antitumor activity” (2001)

Target: NAD(P)H dehydrogenase [quinone] 1 (Homo sapiens) (UniProt P15559)
Experiment: The substrate specificity obtained from the ratio of Vmax to KM for human DT-diaphorase (from non-small-cell lung NCI-H460 cell line)
Format: cell-based
Details: not given
In short: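 Recombinant human DT-diaphorase (from NCI-H460) at 1.4 × 10^-9 M final with 0.3 mM NADH in Tris buffer, quinone 1.3 × 10-6 to 6.7 × 10^-5 M final from a 4.0 mM DMSO stock. Both parts argon-purged 20 min and held at 30 °C 10 min, then mixed.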

Sequence of NAD(P)H dehydrogenase [quinone] 1 (Homo sapiens) (P15559 whole entry): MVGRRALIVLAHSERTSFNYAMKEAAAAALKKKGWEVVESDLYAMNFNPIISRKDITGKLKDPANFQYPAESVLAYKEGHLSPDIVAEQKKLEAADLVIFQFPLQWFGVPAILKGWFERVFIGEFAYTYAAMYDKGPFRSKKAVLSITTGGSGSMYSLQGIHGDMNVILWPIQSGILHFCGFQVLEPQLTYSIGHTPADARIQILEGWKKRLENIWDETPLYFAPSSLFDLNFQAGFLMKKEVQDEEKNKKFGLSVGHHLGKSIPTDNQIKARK

Structure (SMILES) | Ratio
CC(=O)OC1CCc2c1[nH]c1c2C(=O)C(N2CC2)=C(C)C1=O (stereo not drawn) | 65500
CC1=C(N2CC2)C(=O)c2c(c3c(n2C)C(O)CC3)C1=O (stereo not drawn) | 85500
CC1=C(N2CC2)C(=O)c2[nH]c3c(c2C1=O)CCC3O (stereo not drawn) | 142000
CC(=O)OC1CCc2c1[nH]c1c2C(=O)C(C)=C(N2CC2)C1=O (stereo not drawn) | 160000
Cn1c(CO)c(CO)c2c1C(=O)C=C(N1CC1)C2=O | 302000
CC1=C(N2CC2)C(=O)c2[nH]c(CO)c(CO)c2C1=O | 106000
CC1=C(N2CC2)C(=O)c2c(c(CO)c(CO)n2C)C1=O | 41700
CC(=O)OCc1[nH]c2c(c1COC(C)=O)C(=O)C(N1CC1)=CC2=O | 172000
CC1=C(N2CC2)C(=O)c2c([nH]c3c2CCC3O)C1=O (stereo not drawn) | 147000
CC1=C(N2CC2)C(=O)c2c(CO)c(CO)n(C)c2C1=O | 32600
CC(=O)OC1CCc2c3c(n(C(C)=O)c21)C(=O)C=C(N1CC1)C3=O (stereo not drawn) | 705000

Tested on: Nucleic Acid
Experiment: % of DNA reductive alkylation determined by catalytic reduction of aziridinyl quinones in presence of 600 bp calf thymus DNA
Format: functional
Set-up: concentration or dose not given beside the values
Details: Bos taurus
In short: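 Calf thymus DNA (1-2 mg, sonicated to ~600 bp) in 0.05 M Tris pH 7.4 with Pd/C, quinone added at 5:1 base pair equivalents in DMSO. Degassed under argon, H2-purged 10 min, argon-purged, then 30 °C for 24 h anaerobically. Catalyst filtered off, DNA ethanol-precipitated twice, and alkylation quantified by absorbance at 550 nm (ε 800 M-1 cm-1).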

Structure (SMILES) | Activity [%]
CCOC(=O)c1[nH]c2c(c1CO)C(=O)C=C(N1CC1)C2=O | 2.2
CC(=O)OC1CCc2c1[nH]c1c2C(=O)C(N2CC2)=C(C)C1=O (stereo not drawn) | 21
CC1=C(N2CC2)C(=O)c2c(c3c(n2C)C(O)CC3)C1=O (stereo not drawn) | 0.3
CC1=C(N2CC2)C(=O)c2[nH]c3c(c2C1=O)CCC3O (stereo not drawn) | 10
CC(=O)OC1CCc2c1[nH]c1c2C(=O)C(C)=C(N2CC2)C1=O (stereo not drawn) | 44
Cn1c(CO)c(CO)c2c1C(=O)C=C(N1CC1)C2=O | 3.8
CC1=C(N2CC2)C(=O)c2[nH]c(CO)c(CO)c2C1=O | 4
CC1=C(N2CC2)C(=O)c2c(c(CO)c(CO)n2C)C1=O | 0
CC(=O)OCc1[nH]c2c(c1COC(C)=O)C(=O)C(N1CC1)=CC2=O | 43
CC1=C(N2CC2)C(=O)c2c([nH]c3c2CCC3O)C1=O (stereo not drawn) | 11.2
CC1=C(N2CC2)C(=O)c2c(CO)c(CO)n(C)c2C1=O | 0
CC(=O)OC1CCc2c3c(n(C(C)=O)c21)C(=O)C=C(N1CC1)C3=O (stereo not drawn) | 14

Tested on: NCI-H460
Experiment: Concentration required for total growth inhibition against NSC H460 cell line.
Format: functional
Details: Homo sapiens, read-out: Log TGI (converted)

Structure (SMILES) | TGI [nM]
CC1=C(N2CC2)C(=O)c2c(c(CO)c(CO)n2C)C1=O | 219

Tested on: NCI-H460
Experiment: Concentration of the drug required for total growth inhibition against NSC H460 cell line.
Format: functional
Details: Homo sapiens, read-out: Log TGI (converted)

Structure (SMILES) | TGI [nM]
CCOC(=O)c1[nH]c2c(c1CO)C(=O)C=C(N1CC1)C2=O | 4070
CC1=C(N2CC2)C(=O)c2c(c3c(n2C)C(O)CC3)C1=O (stereo not drawn) | 7590
CC1=C(N2CC2)C(=O)c2[nH]c3c(c2C1=O)CCC3O (stereo not drawn) | 107
CC(=O)OC1CCc2c1[nH]c1c2C(=O)C(C)=C(N2CC2)C1=O (stereo not drawn) | 676
Cn1c(CO)c(CO)c2c1C(=O)C=C(N1CC1)C2=O | 10
CC1=C(N2CC2)C(=O)c2c([nH]c3c2CCC3O)C1=O (stereo not drawn) | 21.4

Tested on: Panel NCI-60 (60 carcinoma cell lines)
Experiment: Cancer specificity was measured from the +/- value under average log LC50 60-cell line.
Format: functional
Details: Homo sapiens, read-out: Average log LC50 (converted)

Structure (SMILES) | LC50 [nM]
CC1=C(N2CC2)C(=O)c2c(c3c(n2C)C(O)CC3)C1=O (stereo not drawn) | 100000
CC1=C(N2CC2)C(=O)c2[nH]c3c(c2C1=O)CCC3O (stereo not drawn) | 72400
CC(=O)OC1CCc2c1[nH]c1c2C(=O)C(C)=C(N2CC2)C1=O (stereo not drawn) | 21400
Cn1c(CO)c(CO)c2c1C(=O)C=C(N1CC1)C2=O | 4470
CC1=C(N2CC2)C(=O)c2c([nH]c3c2CCC3O)C1=O (stereo not drawn) | 18200

Tested on: NCI-H460
Experiment: Concentration of the drug required for 50% growth inhibition against NSC (non small cell) H460 cell line.
Format: functional
Details: Homo sapiens

Structure (SMILES) | GI50 [nM]
CCOC(=O)c1[nH]c2c(c1CO)C(=O)C=C(N1CC1)C2=O | 1580
CC1=C(N2CC2)C(=O)c2c(c3c(n2C)C(O)CC3)C1=O (stereo not drawn) | 1260
CC1=C(N2CC2)C(=O)c2[nH]c3c(c2C1=O)CCC3O (stereo not drawn) | 10
CC(=O)OC1CCc2c1[nH]c1c2C(=O)C(C)=C(N2CC2)C1=O (stereo not drawn) | 112
Cn1c(CO)c(CO)c2c1C(=O)C=C(N1CC1)C2=O | 10
CC1=C(N2CC2)C(=O)c2c([nH]c3c2CCC3O)C1=O (stereo not drawn) | 10

Tested on: B16
Experiment: Treated over control values(T/C) were measured at day 25 by B16 melanoma syngraft assay at 2 mg/kg/day on day 1 after sc tumor implantation of 10 E(5) cells
Format: functional, Mus musculus
Details: route subcutaneous
In short: (§1)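 B16 melanoma syngraft in C57/bl mice, 10^5 cells implanted subcutaneously in the front flank on day 0. T/C recorded at day 25. Toxic means early lethality, or ≥50% lethality before any control deaths.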

Structure (SMILES) | Activity [%]
CC1=C(N2CC2)C(=O)c2[nH]c(CO)c(C)c2C1=O | 61
CC(=O)OCc1[nH]c2c(c1C)C(=O)C(N1CC1)=C(C)C2=O | 47
CC1=C(N2CC2)C(=O)c2[nH]c(C)c(C)c2C1=O | 22
CC1=C(N2CC2)C(=O)c2c([nH]c(C)c2C)C1=O | 10
CC1=C(N2CC2)C(=O)c2[nH]c3c(c2C1=O)CCC3O (stereo not drawn) | 75
Cn1c(CO)c(CO)c2c1C(=O)C=C(N1CC1)C2=O | >50
CC1=C(N2CC2)C(=O)c2[nH]c(CO)c(CO)c2C1=O | 54

Tested on: B16
Experiment: Treated over control values(T/C) were measured at day 25 by B16 melanoma syngraft assay at 3 mg/kg/day on day 5 after sc tumor implantation of 10 E(5) cells
Format: functional, Mus musculus
Details: route subcutaneous
In short: as §1

Structure (SMILES) | Activity [%]
CC1=C(N2CC2)C(=O)c2[nH]c(CO)c(C)c2C1=O | 37
CC(=O)OCc1[nH]c2c(c1C)C(=O)C(N1CC1)=C(C)C2=O | >50
CC1=C(N2CC2)C(=O)c2[nH]c(C)c(C)c2C1=O | >50
CC1=C(N2CC2)C(=O)c2c([nH]c(C)c2C)C1=O | 60
Cn1c(CO)c(CO)c2c1C(=O)C=C(N1CC1)C2=O | >50
CC1=C(N2CC2)C(=O)c2[nH]c(CO)c(CO)c2C1=O | >50

Tested on: NCI-H460
Experiment: Concentration required for 50% cell kill. against NSC H460 cell line.
Format: functional
Details: Homo sapiens

Structure (SMILES) | LC50 [nM]
CC1=C(N2CC2)C(=O)c2c(c3c(n2C)C(O)CC3)C1=O (stereo not drawn) | 50100
CC(=O)OC1CCc2c1[nH]c1c2C(=O)C(C)=C(N2CC2)C1=O (stereo not drawn) | 1230
Cn1c(CO)c(CO)c2c1C(=O)C=C(N1CC1)C2=O | 10
CC1=C(N2CC2)C(=O)c2c([nH]c3c2CCC3O)C1=O (stereo not drawn) | 851

Tested on: NCI-H460
Experiment: Concentration required for 50% growth inhibition against NSC (non small cell) H460 cell line.
Format: functional
Details: Homo sapiens

Structure (SMILES) | GI50 [nM]
CC1=C(N2CC2)C(=O)c2c(c(CO)c(CO)n2C)C1=O | 38.9

Tested on: Panel NCI-60 (60 carcinoma cell lines)
Experiment: Cancer specificity was measured from the +/- value under average log LC50 60-cell line
Format: functional
Details: Homo sapiens, read-out: Average log LC50 (converted)

Structure (SMILES) | CC50 [nM]
CCOC(=O)c1[nH]c2c(c1CO)C(=O)C=C(N1CC1)C2=O | 4790

Tested on: B16
Experiment: Treated over control values(T/C) were measured at day 25 by B16 melanoma syngraft assay at 5 mg/kg/day on day 9 after sc tumor implantation of 10 E(5) cells
Format: functional, Mus musculus
Details: route subcutaneous
In short: as §1

Structure (SMILES) | Activity [%]
CC1=C(N2CC2)C(=O)c2[nH]c(CO)c(C)c2C1=O | 34
CC(=O)OCc1[nH]c2c(c1C)C(=O)C(N1CC1)=C(C)C2=O | >50
CC1=C(N2CC2)C(=O)c2[nH]c(C)c(C)c2C1=O | >50
CC1=C(N2CC2)C(=O)c2c([nH]c(C)c2C)C1=O | >50
CC1=C(N2CC2)C(=O)c2[nH]c3c(c2C1=O)CCC3O (stereo not drawn) | 45
Cn1c(CO)c(CO)c2c1C(=O)C=C(N1CC1)C2=O | >50
CC1=C(N2CC2)C(=O)c2[nH]c(CO)c(CO)c2C1=O | >50
CC1=C(N2CC2)C(=O)c2c(c(CO)c(CO)n2C)C1=O | >50
